Reference: the M2OR odorant receptor database

What was measured:
Conditions in all cases: stereoisomer not certain
[1] = biological target: T1, UniProt A2ATE5
T1 sequence (whole entry): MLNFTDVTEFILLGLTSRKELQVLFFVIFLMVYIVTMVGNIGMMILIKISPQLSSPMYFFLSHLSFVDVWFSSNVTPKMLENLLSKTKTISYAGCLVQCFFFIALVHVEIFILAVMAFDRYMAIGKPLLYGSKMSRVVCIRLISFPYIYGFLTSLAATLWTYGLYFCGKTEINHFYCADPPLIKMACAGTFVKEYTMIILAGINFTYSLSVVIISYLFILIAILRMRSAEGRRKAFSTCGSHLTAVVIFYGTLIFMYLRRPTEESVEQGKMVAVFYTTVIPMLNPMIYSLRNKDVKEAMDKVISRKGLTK
How it was run: (§1)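 Transient luciferase assays in mammalian cell lines were common, though methods varied by source. The values come from published papers and their supplementary material, with extra details from the original authors when needed. Responsive refers to a measured signal the original authors judged statistically different from baseline, and non-responsive (inactive) to the remainder.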

[2] = biological target: T2, UniProt A2AVB0
T2 sequence (whole entry): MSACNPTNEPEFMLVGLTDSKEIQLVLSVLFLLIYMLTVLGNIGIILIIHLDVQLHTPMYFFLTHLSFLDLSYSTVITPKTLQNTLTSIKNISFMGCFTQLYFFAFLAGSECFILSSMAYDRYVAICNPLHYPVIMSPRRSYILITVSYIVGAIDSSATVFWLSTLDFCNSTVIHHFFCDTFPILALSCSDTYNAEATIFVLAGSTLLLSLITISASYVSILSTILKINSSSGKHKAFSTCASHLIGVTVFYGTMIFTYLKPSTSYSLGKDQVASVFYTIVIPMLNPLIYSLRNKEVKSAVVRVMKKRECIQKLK
How it was run: as §1

[3] = biological target: T3, UniProt E1BM68
T3 sequence (whole entry): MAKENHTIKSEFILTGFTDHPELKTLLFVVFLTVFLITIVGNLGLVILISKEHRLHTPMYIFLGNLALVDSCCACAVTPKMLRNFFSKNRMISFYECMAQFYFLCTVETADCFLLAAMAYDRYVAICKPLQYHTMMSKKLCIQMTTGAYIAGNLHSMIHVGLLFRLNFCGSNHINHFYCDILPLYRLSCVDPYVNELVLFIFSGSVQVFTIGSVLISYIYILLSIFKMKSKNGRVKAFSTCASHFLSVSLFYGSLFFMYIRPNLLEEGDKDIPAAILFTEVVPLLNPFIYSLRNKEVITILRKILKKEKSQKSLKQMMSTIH
How it was run: as §1

[4] = biological target: T4, UniProt E9PVX1
T4 sequence (whole entry): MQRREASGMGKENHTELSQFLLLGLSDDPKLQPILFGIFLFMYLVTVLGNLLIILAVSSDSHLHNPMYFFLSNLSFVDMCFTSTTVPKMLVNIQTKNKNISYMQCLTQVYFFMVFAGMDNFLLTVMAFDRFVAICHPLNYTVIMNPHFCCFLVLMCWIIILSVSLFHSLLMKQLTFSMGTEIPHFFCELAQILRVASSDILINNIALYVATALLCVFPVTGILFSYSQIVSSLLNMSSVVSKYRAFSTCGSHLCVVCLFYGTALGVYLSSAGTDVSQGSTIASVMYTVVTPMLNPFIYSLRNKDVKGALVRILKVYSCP
How it was run: as §1

[5] = biological target: T5, UniProt E9PZ66
T5 sequence (whole entry): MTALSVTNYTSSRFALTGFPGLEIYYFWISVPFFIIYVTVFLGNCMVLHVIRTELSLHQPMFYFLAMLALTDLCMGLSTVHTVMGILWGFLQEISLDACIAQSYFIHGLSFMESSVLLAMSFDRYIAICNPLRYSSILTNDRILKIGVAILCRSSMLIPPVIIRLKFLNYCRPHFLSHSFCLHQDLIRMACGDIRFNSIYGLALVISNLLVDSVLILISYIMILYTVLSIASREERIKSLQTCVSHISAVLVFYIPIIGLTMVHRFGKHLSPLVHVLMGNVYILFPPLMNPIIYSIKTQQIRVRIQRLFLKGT
How it was run: as §1

[6] = biological target: T6, UniProt E9Q4X7
T6 sequence (whole entry): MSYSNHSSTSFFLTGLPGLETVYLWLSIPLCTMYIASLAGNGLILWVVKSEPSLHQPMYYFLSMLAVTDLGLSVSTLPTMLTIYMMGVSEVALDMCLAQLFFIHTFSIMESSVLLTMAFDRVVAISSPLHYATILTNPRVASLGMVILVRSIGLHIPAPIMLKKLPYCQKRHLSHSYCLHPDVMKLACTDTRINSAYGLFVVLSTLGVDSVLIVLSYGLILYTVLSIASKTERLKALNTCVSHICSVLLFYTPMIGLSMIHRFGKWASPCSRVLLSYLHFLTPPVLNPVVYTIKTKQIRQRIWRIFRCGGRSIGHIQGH
How it was run: as §1

[7] = biological target: T7, UniProt E9Q546
T7 sequence (whole entry): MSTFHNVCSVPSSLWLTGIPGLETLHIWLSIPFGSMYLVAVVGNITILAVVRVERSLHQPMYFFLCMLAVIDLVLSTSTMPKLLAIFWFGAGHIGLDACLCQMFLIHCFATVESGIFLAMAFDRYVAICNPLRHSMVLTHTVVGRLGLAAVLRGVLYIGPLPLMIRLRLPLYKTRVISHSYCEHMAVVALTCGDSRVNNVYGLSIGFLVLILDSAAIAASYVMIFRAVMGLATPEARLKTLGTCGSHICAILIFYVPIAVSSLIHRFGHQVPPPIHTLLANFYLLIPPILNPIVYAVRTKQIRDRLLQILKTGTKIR
How it was run: as §1

[8] = biological target: T8, UniProt E9Q6Z7
T8 sequence (whole entry): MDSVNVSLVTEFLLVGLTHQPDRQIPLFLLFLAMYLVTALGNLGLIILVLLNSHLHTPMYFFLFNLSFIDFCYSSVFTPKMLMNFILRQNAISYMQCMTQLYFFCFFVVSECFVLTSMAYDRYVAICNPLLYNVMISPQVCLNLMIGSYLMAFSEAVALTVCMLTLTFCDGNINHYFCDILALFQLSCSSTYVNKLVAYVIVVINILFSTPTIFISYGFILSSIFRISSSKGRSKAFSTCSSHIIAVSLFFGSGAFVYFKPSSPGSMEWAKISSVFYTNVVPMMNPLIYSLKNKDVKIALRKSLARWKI
How it was run: as §1

[9] = biological target: T9, UniProt E9QAT7
T9 sequence (whole entry): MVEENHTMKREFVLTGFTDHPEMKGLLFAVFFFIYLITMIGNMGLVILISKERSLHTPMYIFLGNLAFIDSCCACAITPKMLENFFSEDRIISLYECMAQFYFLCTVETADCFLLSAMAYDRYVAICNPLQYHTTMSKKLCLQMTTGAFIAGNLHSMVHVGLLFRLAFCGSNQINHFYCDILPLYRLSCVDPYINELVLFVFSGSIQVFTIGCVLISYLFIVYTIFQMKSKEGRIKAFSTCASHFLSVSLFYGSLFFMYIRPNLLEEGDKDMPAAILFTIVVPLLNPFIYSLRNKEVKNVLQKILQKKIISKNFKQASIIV
How it was run: as §1

[10] = biological target: T10, UniProt E9PXN3
T10 sequence (whole entry): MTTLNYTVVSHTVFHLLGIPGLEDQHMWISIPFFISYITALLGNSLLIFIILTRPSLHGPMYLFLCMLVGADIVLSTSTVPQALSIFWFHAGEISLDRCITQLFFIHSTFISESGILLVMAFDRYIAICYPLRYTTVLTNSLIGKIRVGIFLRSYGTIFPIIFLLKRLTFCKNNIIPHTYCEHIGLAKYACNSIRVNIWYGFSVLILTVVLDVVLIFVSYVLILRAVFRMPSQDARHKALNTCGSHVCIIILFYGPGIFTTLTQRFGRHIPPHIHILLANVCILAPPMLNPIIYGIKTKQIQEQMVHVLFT
How it was run: as §1
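Also: active if original authors judged signal statistically different from baseline.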

SMILES	odorant receptor agonist call [1]	odorant receptor agonist call [2]	odorant receptor agonist call [3]	odorant receptor agonist call [4]	odorant receptor agonist call [5]	odorant receptor agonist call [6]	odorant receptor agonist call [7]	odorant receptor agonist call [8]	odorant receptor agonist call [9]	odorant receptor agonist call [10]
CCc1ncc(C)nc1CC	inactive	inactive	active	inactive	inactive	inactive	inactive	inactive	active	–
CC(=O)OCc1ccc2c(c1)OCO2	inactive	inactive	–	inactive	inactive	inactive	inactive	inactive	–	–
C1CCOC1	inactive	inactive	–	inactive	inactive	inactive	inactive	inactive	–	–
CCC(C)c1nccnc1OC (configuration not stated)	inactive	inactive	active	inactive	inactive	inactive	inactive	inactive	inactive	–
CCCCCCCCCCCO	inactive	inactive	–	inactive	inactive	inactive	inactive	inactive	–	inactive
CCCCCCCCCCOC(C)=O	inactive	inactive	–	inactive	inactive	inactive	inactive	inactive	–	–
CCc1nccnc1CC	inactive	inactive	active	inactive	inactive	inactive	inactive	inactive	active	–
CNc1ccccc1C(=O)OC	inactive	inactive	–	inactive	inactive	inactive	inactive	inactive	–	–
CCCC(C)C(=O)OCC (configuration not stated)	inactive	inactive	–	inactive	inactive	inactive	inactive	inactive	–	–
CCCCCCC(C=O)=Cc1ccccc1	inactive	inactive	–	inactive	inactive	inactive	inactive	inactive	–	–
CCCC=O	inactive	inactive	–	inactive	inactive	inactive	inactive	inactive	–	–
CC(=O)OCCc1ccccc1	inactive	inactive	–	inactive	inactive	inactive	inactive	inactive	–	–
C=CC(=C)CCC=C(C)CCC=C(C)C	inactive	inactive	–	inactive	inactive	inactive	inactive	inactive	–	–
CCCCCC(C)O (configuration not stated)	inactive	inactive	–	inactive	inactive	inactive	inactive	inactive	–	–
CC=Cc1ccc(OC)cc1	inactive	inactive	–	inactive	inactive	inactive	inactive	inactive	–	–
